Test results taken from ChEMBL document CHEMBL4680079, “Discovery of a Quinoline-4-carboxamide Derivative with a Novel Mechanism of Action, Multistage Antimalarial Activity, and Potent in Vivo Efficacy” (J Med Chem, 2016).
≈ marks a conversion by molar mass, not a printed value.

What was measured:
[1] = Permeability of the compound at 10 uM incubated for 5 hrs by UPLC-MS/MS analysis based PAMPA method; format: ADME; settings: read-out: permeability
Procedure, shortened: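 PAMPA run on a lipid-oil-lipid tri-layer filter at pH 7.4. Compound at 10 μM in PBS (DMSO ≤5%) in donor wells, PBS in acceptor wells, kept 5 h at room temperature. Both compartments quantified by UPLC-MS/MS. Data accepted only when recovery exceeded 70%.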

[2] = tested on: Plasmodium falciparum; assay: Antiplasmodial activity against chloroquine-sensitive Plasmodium falciparum 3D7 infected in human red blood cells assessed as growth inhibition by SYBR Green fluorescence assay; format: functional, organism-based, RBC; settings: 3D7, Erythrocyte
Procedure, shortened: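 P. falciparum 3D7 grown in 5% human red cells in RPMI 1640 (pH 7.3) with 0.5% Albumax II, hypoxanthine and gentamicin at 37°C under 1% O₂/3% CO₂. Growth measured by SYBR green fluorescence (ex 485/em 528 nm), with mefloquine as assay control. EC50 calculated.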

[3] = tested on: MRC5; assay: Antiproliferative activity against human MRC5 cells assessed as reduction in cell viability after 68 hrs by resazurin dye based fluorescence assay; settings: MRC5, 68 h
Procedure, shortened: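 MRC-5 fibroblasts plated overnight as monolayers, exposed to compound pre-diluted in MEM for 68 h. Resazurin then added (final 50 μM) for 3 h, fluorescence read at ex 528/em 590 nm. Signal converted to % inhibition against high- and no-inhibition controls. Plates accepted at Z' > 0.5.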

[4] = Kinetic aqueous solubility of the compound by laser nephelometry; format: physicochemical; settings: read-out: Kinetic_solubility
Procedure, shortened: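 Kinetic solubility measured by laser nephelometry. DMSO serial dilutions diluted into water to give final 100–5 μg/mL at 1.0% DMSO. Read immediately, in triplicate aliquots.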

[5] = Intrinsic clearance in CD1 mouse liver microsomes at 0.5 uM in presence of NADPH incubated upto 30 mins by UPLC-MS/MS analysis; format: ADME, Microsome; settings: 0.5 h
Procedure, shortened: (§1)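 Compound at 0.5 μM incubated with female CD1 mouse, male Sprague-Dawley rat or pooled human liver microsomes (0.5 mg/mL, 50 mM potassium phosphate, pH 7.4). Reaction started with excess NADPH. Samples taken at 0-30 min, quenched in acetonitrile, analysed by UPLC-MS/MS. Verapamil used as control, single time course.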

[6] = tested on: Plasmodium falciparum; assay: Antiplasmodial activity against late stage (IV/V) Plasmodium falciparum NF54 gametocytes transfected with GFP-LUC assessed as growth inhibition incubated for 72 hrs by mitotracker Red-CMXROS dye based fluorescence microscopic analysis; format: functional, organism-based; settings: NF54, 72 h
Procedure, shortened: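 NF54 pfs16-LUC-GFP stage IV–V gametocytes (10% parasitaemia, 0.1% haematocrit) exposed to compound in 0.4% DMSO, three concentrations per log, for 72 h at 37°C under 5% CO2/5% O2/90% N2. MitoTracker Red CM-H2Xros then added for 16 h and viable gametocytes counted by imaging.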

[7] = tested on: Plasmodium berghei; assay: Antiplasmodial activity against Plasmodium berghei ANKA infected in NMRI mouse assessed as survival days at 1 mg/kg, po QD for 4 days; format: functional; settings: time 4 day
[8] = tested on: Plasmodium berghei; assay: Antiplasmodial activity against Plasmodium berghei ANKA infected in NMRI mouse assessed as reduction in parasitemia at 1 mg/kg, po QD for 4 days; format: functional; design: scale not given: the % may be the effect or the level left; settings: time 4 day
Procedure, shortened: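 Female NMRI mice (n=3 per group, randomized, not blinded) infected with GFP-transfected P. berghei ANKA. Oral dosing once daily for 4 days in 10% DMSO/40% PEG400/50% water or HPMC suspension vehicle. Parasitaemia measured by flow cytometry on blood collected 96 h after infection. Mice watched for toxicity over 4 h post-dose each day.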

[9] = Protein binding in CD1 mouse plasma measured after 5 hr by UPLC-MS/MS analysis based equilibrium dialysis method; format: ADME, cell-free; settings: mouse, 5 h
Procedure, shortened: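 Equilibrium dialysis of female CD1 mouse plasma spiked at 10 μg/mL (12-14 kDa membrane) against isotonic buffer for 5 h at ~37°C with shaking. Unbound fraction taken as the buffer/plasma peak-area ratio by UPLC-MS/MS. n=6 replicates, run in triplicate.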

[10] = Intrinsic clearance in Sprague-Dawley rat liver microsomes at 0.5 uM in presence of NADPH incubated upto 30 mins by UPLC-MS/MS analysis; format: ADME, Microsome; settings: 0.5 h; procedure, shortened: as §1
[11] = Intrinsic clearance in human liver microsomes at 0.5 uM in presence of NADPH incubated upto 30 mins by UPLC-MS/MS analysis; format: ADME, Microsome; settings: 0.5 h; procedure, shortened: as §1

Compound	EC50 [2]	EC50 [3]	solubility kinetic [4]	CLH [5]	also measured
O=C(NCCN1CCC(F)(F)CC1)c1cc(NCCCN2CCOCC2)nc2ccc(F)cc12	15 µM	–	–	–	Papp at 5 h, 10 µM [1]: 9.4 ×10⁻⁶ cm/s
Cc1ccc(-c2cc(C(=O)Nc3cccnc3)c3ccccc3n2)cc1	0.99 µM	> 50 µM	–	–	–
Cc1ccc(-c2cc(C(=O)NCCCN(C)C)c3cc(Cl)ccc3n2)cc1	6.7 µM	6 µM	262 µM (≈ 100 µg/mL)	1.1 mL/min/g	–
O=C(NCCN1CCCC1)c1cc(-c2ccc(C(=O)N3CCOCC3)cc2)nc2ccc(F)cc12	0.14 µM	> 50 µM	–	–	–
O=C(NCCN1CCCC1)c1cc(NCCC2CCOCC2)nc2ccc(F)cc12	0.002 µM	> 50 µM	–	–	–
Cc1cc(Nc2cc(C(=O)NCCN3CCCC3)c3cc(F)ccc3n2)on1	> 50 µM	> 50 µM	–	–	–
O=C(NCCN1CCCC(F)(F)C1)c1cc(NCCCN2CCOCC2)nc2ccc(F)cc12	36 µM	–	–	–	Papp at 5 h, 10 µM [1]: 12 ×10⁻⁶ cm/s
O=C(NCCN1CCCC1)c1cc(NCCN2CCOCC2)nc2ccc(F)cc12	0.19 µM	50 µM	–	–	–
Cc1ccc(-c2cc(C(=O)Nc3cccnc3)c3cc(Br)ccc3n2)cc1	0.12 µM	21 µM	39 µM (≈ 16.3 µg/mL)	5.3 mL/min/g	–
O=C(NCCN1CCCC1)c1cc(N2CCC(N3CCOCC3)CC2)nc2ccc(Cl)cc12	0.15 µM	13 µM	210 µM (≈ 99.1 µg/mL)	2.3 mL/min/g	–
O=C(NCCN1CCOCC1)c1cc(NCCCN2CCOCC2)nc2ccc(F)cc12	2.5 µM	–	–	–	Papp at 5 h, 10 µM [1]: 2.4 ×10⁻⁶ cm/s
O=C(NCCN1CCCC1)c1cc(-c2cccc(CN3CCOCC3)c2)nc2ccc(F)cc12	11 µM	–	–	–	–
C[C@@H]1CC[C@H]2[C@@H](C)C(=O)O[C@@H]3O[C@@]4(C)CC[C@@H]1[C@]32OO4 [ARTEMISININ]	–	–	–	–	EC50 [6]: 0.0008 µM
O=C(NCCN1CCC(F)CC1)c1cc(NCCCN2CCOCC2)nc2ccc(F)cc12	0.9 µM	–	–	–	Papp at 5 h, 10 µM [1]: 5.8 ×10⁻⁶ cm/s
O=C(NCCN1CCOCC1)c1cc(-c2ccc(CN3CCOCC3)cc2)nc2ccc(F)cc12	0.012 µM	–	> 210 µM	< 0.5 mL/min/g	–
Cc1ccc(-c2cc(C(=O)Nc3cccnc3)c3cc(Cl)ccc3n2)cc1	0.29 µM	21 µM	–	–	–
Cc1ccc(-c2cc(C(=O)NCCN3CCCCC3)c3cc(Cl)ccc3n2)cc1	0.32 µM	7 µM	–	–	–
Cc1ccc(-c2cc(C(=O)NCCN3CCCC3)c3cc(Cl)ccc3n2)cc1	0.44 µM	7 µM	13 µM (≈ 5.12 µg/mL)	2.1 mL/min/g	–

Compound	EC50 [2]	EC50 [3]	solubility kinetic [4]	CLH [5]	also measured
Cc1ccc(-c2cc(C(=O)NCCN3CCN(C)CC3)c3cc(Cl)ccc3n2)cc1	3.3 µM	8 µM	–	–	–
O=C(NCCN1CCC(F)(F)C1)c1cc(NCCCN2CCOCC2)nc2ccc(F)cc12	18 µM	–	–	–	Papp at 5 h, 10 µM [1]: 8.9 ×10⁻⁶ cm/s
CN(C)c1ccc(-c2cc(C(=O)NCCN3CCCC3)c3cc(F)ccc3n2)cc1	0.81 µM	10 µM	–	–	–
CN1CCN(c2cc(C(=O)NCCN3CCCC3)c3cc(F)ccc3n2)CC1	34 µM	20 µM	–	–	–
COc1cc(C)c2c(Oc3cccc(C(F)(F)F)c3)c(OC)cc(NC(C)CCCN)c2n1 (centres undefined) [TAFENOQUINE]	–	–	–	–	EC50 [6]: 5.25 µM
COc1ccc2nc3cc(Cl)ccc3c(Nc3cc(CN4CCCC4)c(O)c(CN4CCCC4)c3)c2n1 [PYRONARIDINE]	–	–	–	–	EC50 [6]: 3.11 µM
O=C(NCCN1CCCC1)c1cc(-c2ccc(CN3CCOCC3)c(F)c2)nc2ccc(F)cc12	0.0006 µM	19 µM	> 208 µM	1 mL/min/g	Papp at 5 h, 10 µM [1]: 6.3 ×10⁻⁶ cm/s; Survival [7]: 11 days; Activity [8]: 99.8%
Cc1ccc(-c2cc(C(=O)NCCN(C)C)c3cc(Cl)ccc3n2)cc1	1.2 µM	9 µM	–	–	–
O=C(NCCN1CCCC1)c1cc(N2CCC(N3CCOCC3)CC2)nc2ccc(F)cc12	0.68 µM	25 µM	220 µM (≈ 100 µg/mL)	0.5 mL/min/g	–
Cc1ccc(-c2cc(C(=O)Nc3cccnc3)c3cc(F)ccc3n2)cc1	0.35 µM	50 µM	36 µM (≈ 12.9 µg/mL)	8.6 mL/min/g	–
O=C(NCCN1CCCC1)c1cc(N2CCn3ccnc3C2)nc2ccc(F)cc12	5.8 µM	> 50 µM	–	–	–
Cc1ccc(-c2cc(C(=O)NCCN3CCCC3)c3cc(F)ccc3n2)cc1	0.7 µM	9 µM	180 µM (≈ 67.9 µg/mL)	3.4 mL/min/g	–
O=C(NCCN1CCCC1)c1cc(-c2ccc(CN3CCOCC3)cc2Cl)nc2ccc(F)cc12	0.003 µM	> 50 µM	> 201 µM	0.5 mL/min/g	PPB [9]: 56%
O=C(NCCN1CCCC1)c1cc(-c2ccc(N3CCOCC3)cc2)nc2ccc(F)cc12	0.6 µM	17 µM	–	–	–
Cc1ccc(-c2cc(C(=O)NCCN3CCOCC3)c3cc(Cl)ccc3n2)cc1	3.6 µM	26 µM	12 µM (≈ 4.92 µg/mL)	11 mL/min/g	–
O=C(NCCN1CCCC1)c1cc(-c2ccc(CN3CCS(=O)(=O)CC3)cc2)nc2ccc(F)cc12	0.0006 µM	41 µM	171 µM (≈ 87.3 µg/mL)	< 0.5 mL/min/g	Papp at 5 h, 10 µM [1]: 1.4 ×10⁻⁶ cm/s; Survival [7]: 7 days; Activity [8]: 99%; CLH [10]: 0.8 mL/min/g
O=C(NCCN1CCCC1)c1cc(-c2ccc(CN3CCCC3=O)cc2)nc2ccc(F)cc12	0.007 µM	–	> 217 µM	2 mL/min/g	Papp at 5 h, 10 µM [1]: 4.9 ×10⁻⁶ cm/s; Activity [8]: <40%; CLH [11]: 2 mL/min/g; CLH [10]: 0.6 mL/min/g
O=C(NCCN1CCCC1)c1cc(NCCN2CCCCC2)nc2ccc(F)cc12	8.9 µM	19 µM	–	–	–
